Data from ChEMBL document CHEMBL4513216, “Probing the Open Global Health Chemical Diversity Library for Multistage-Active Starting Points for Next-Generation Antimalarials” (ACS Infect Dis, 2020).

Experiment: Toxicity liver stage against HepG2, at 10uM
Format: cell-based
Set-up: test concentration 10 uM, cell line HepG2-A16-CD81EGFP
Details: human, HepG2-A16-CD81EGFP cells; read-out: INHIBITION
In short: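 Uninfected HepG2-A16-CD81EGFP cells, 3 × 10^3 per well, 1536-well, plated on prespotted compound at 10 μM final, parasite-free screening media added to match infected plates; puromycin 10 μM positive, DMSO 0.5% negative; run in parallel with 48 h PbLuc assay at 37 °C, 5% CO2; viability by CellTiter-Glo luminescence, normalized to controls.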

Row | Structure (SMILES) | cytotoxicity at 10 µM [%]
1 | CN(Cc1ccccc1)C(=O)[C@@H]1Cc2[nH]cnc2CN1C | -3.92
2 | COc1cccc(CNC[C@H]2COCc3nc4cccnc4n32)n1 | -1.57
3 | O=C(c1ccccn1)N1C[C@@H]2OCC(=O)N(CC3CCCCC3)[C@@H]2C1 | -2.86
4 | CCc1nc(-c2ccc(NC(=O)N3CCCC3)cc2)no1 | 5.03
5 | Cc1cccc(S(=O)(=O)NCC2CCN(c3cnccn3)CC2)c1 | 7.99
6 | O=C(c1nnn(-c2ccc(C(F)(F)F)cc2)n1)N1CCC(O)CC1 | -4.52
7 | O=C(c1ccc[nH]1)N1Cc2nccn2CC(Cn2ncccc2=O)C1 (configuration not stated) | 3.66
8 | Cc1nc(Nc2ccc(Cl)cn2)sc1C(=O)NC(C)C | 14
9 | NC(=O)c1nc(COc2ccc3c(c2)OCO3)no1 | 8.55
10 | COC(=O)CCn1ccc(=O)c2cc(OC)ccc21 | 3.88
11 | NC(=O)C1CCN(C(=O)NC(Cc2ccccc2)C(F)(F)F)CC1 (configuration not stated) | -7.72
12 | CN(Cc1cc(Br)cn1C)C(=O)Cc1cccnc1 | -4.18
13 | CC(C)C(C)N(C)Cc1nnc(-c2ccc(Br)s2)o1 (configuration not stated) | -1.65
14 | COc1cc2nc(C)sc2cc1NC(=O)CN(C)C(C)C | -3.93
15 | Cc1ccc(C(NC(=O)CCNC(=O)c2ccoc2)C(F)(F)F)cc1 (configuration not stated) | 9.49
16 | Cc1nn(-c2ccccc2)c(C)c1CC(=O)NC1CC(=O)N(C)C1 (configuration not stated) | 6.08
17 | COc1cc(CNC2CCCN(c3cccnn3)C2)cc2c1OCO2 (configuration not stated) | -2.22
18 | CNC(=O)CN(C)C1CCN(c2ccc(Cl)cc2)CC1 | -1.15
19 | CCOc1ccc(CNC(C)c2c(C)nn(C)c2C)cc1 (configuration not stated) | -0.00326
20 | Cc1cccc(N(CC(=O)N2CCCCC2)C(=O)C2CCCO2)c1 (configuration not stated) | -1.52
21 | CCN(CC1CCOC1)C(=O)c1nc(-c2ccco2)sc1C (configuration not stated) | -0.238

Row | Structure (SMILES) | cytotoxicity at 10 µM [%]
22 | Cc1sc(-c2ccco2)nc1C(=O)NCC1CCOC1 (configuration not stated) | -6.71
23 | CNS(=O)(=O)Cc1ccccc1CNc1ccc(C#N)cn1 | -6.45
24 | Cc1cc(NCc2csc(-c3ccsc3)n2)no1 | -0.912
25 | COc1ccccc1CN1CCN(CCN2CCOC2=O)CC1 | -11.2
26 | CCNS(=O)(=O)C1CCN(C(=O)c2ccc(F)cc2)C1 (configuration not stated) | 7.98
27 | Cc1ncccc1CNc1ccc(OCCO)nc1 | -1.78
28 | Cc1cnn(CC2CCCN2Cc2cc(=O)n3c(C)csc3n2)c1 (configuration not stated) | -2.11
29 | CCn1nc2c(cc1=O)CN(CC(=O)Nc1cc(C(C)C)no1)CC2 | -5.46
30 | CCN(CC)C(=O)c1cc(-c2cccc(Cl)c2)no1 | -8.79
31 | c1cc(CNc2nnc(Cc3ccsc3)o2)cs1 | 0.369
32 | Cn1ccnc1-c1noc(NCc2ccc(Cl)cc2)n1 | -9.46
33 | CC(C)Cn1ncc2cc(C(=O)N(C)Cc3cccc(O)c3)cnc21 | -4.67
34 | CS(=O)(=O)c1cccc(S(=O)(=O)NCCCN2CCNC(=O)C2)c1 | -5.87
35 | Cc1csc(NC(=O)C2(C)CCCO2)n1 (configuration not stated) | -2.54
36 | O=C1NC(c2cnc(C3CCC3)s2)Nc2ccccc21 (configuration not stated) | -3.95
37 | CNC(=O)NC(=O)COc1c(C(C)=O)ccc(Cl)c1Cl | 26.6
38 | CCn1ccnc1SCCn1cnc2ccsc2c1=O | -2.9
39 | Cc1ccc(CNc2cnn(CC(F)F)c2)cc1C | -0.71
40 | O=C(Nc1ccccn1)C1CC(=O)N(Cc2ccccn2)C1 (configuration not stated) | 2.84
41 | CCNc1nc(-c2cccnc2)c(-c2ccnc(NCCO)n2)s1 | -13.7
42 | NC(=O)c1cc2c(nc1CC1CCCCO1)CCC2 (configuration not stated) | -5.4

Row | Structure (SMILES) | cytotoxicity at 10 µM [%]
43 | Cc1occc1C(=O)Nc1ccc(C(=O)NC[C@H]2CCCN2)cc1 | -10.6
44 | O=C(CN1CCOCC1)N1CCC(c2cc(N3CCCC3)ncn2)CC1 | 3.6
45 | O=C(Nc1nncs1)N1CCCN(C2CCCC2)CC1 | -4.31
46 | C[C@@H]1CN(C2(C(=O)N(C)C)Cc3ccccc3C2)C[C@H](C)O1 | -5.19
47 | O=C(c1cc(-c2ccco2)nc2c(Cl)cccc12)N1CCS(=O)(=O)CC1 | -1.99
48 | Cc1cc(N2Cc3cnn(CCO)c3C2)nc(-c2ccccc2)n1 | -156
49 | O=C1O[C@@H]2CN(Cc3ccccc3F)C[C@@H]2N1CCCN1CCOCC1 | -4.73
50 | COc1ccccc1Oc1ncccc1CNC(=O)[C@H](N)CC(C)(C)C | -1.73
51 | CCC(CO)N(Cc1ccccc1C)Cc1ccccc1C(=O)O (configuration not stated) | -6.32
52 | COCC(c1ccccn1)N(C)C(=O)c1cc(-c2ccc(O)cc2)n[nH]1 (configuration not stated) | -4.07
53 | O=C(Nc1cnn(CC(=O)N2CCCCO2)c1)c1ccccn1 | -0.0294
54 | CC(=O)NC1CCN(C(=O)c2cnc(COc3ccccc3)nc2O)C1 (configuration not stated) | -5.3
55 | COc1ccc(CCNC(=O)CN2CCOCS2(=O)=O)cc1 | -2.64
56 | CCc1nc(C)c(CN2CCCC(c3nn(C)c(=O)n3CC)C2)[nH]1 (configuration not stated) | -7.77
57 | Cc1nc(N)cc(NCc2csc(N(C)C)n2)n1 | -5.2
58 | CCCSc1ccccc1NC(=O)N1CCN(C(=O)c2ccc[nH]2)CC1 | 3.99
59 | CC(C)n1cnnc1CN(C)Cc1ccc(CN(C)S(C)(=O)=O)o1 | -1.31
60 | Cc1ccc2c(c1)c(CNC(=O)C1CCN(CC(N)=O)CC1)nn2C | -3.17
61 | CCc1ccc2nc(C)cc(C(=O)NC[C@@H]3CCNC[C@H]3O)c2c1 | -3
62 | CCC1(CO)CCCN(Cc2nccn2Cc2ccccc2)C1 (configuration not stated) | -7.35
63 | CN(Cc1ccco1)C(=O)[C@@]12CNC[C@@H]1CN(C1CCCC1)C2 | 3.75

Row | Structure (SMILES) | cytotoxicity at 10 µM [%]
64 | O=C(CCCN1CCCCC1)N1CCN(C(=O)c2ccc[nH]2)CC1 | 57.8
65 | CN(C)c1cc(N(C)Cc2cc(C(C)(C)C)n[nH]2)ncn1 | -0.629
66 | Cc1cnc(CNCc2cnc(-c3ccccc3C)s2)cn1 | -0.37
67 | CCCn1ncc(C(=O)N(CCOC)Cc2c(C)nn(CC)c2C)c1C | -4.97
68 | O=C(Nc1cccc(-c2cscn2)c1)N1CCC2(CC1)CC(O)CO2 (configuration not stated) | -3.13
69 | CCc1ccc2nc(C)cc(C(=O)N[C@@H]3CCCNC3)c2c1 | -5.09
70 | O=C(NC1CC(=O)N(C2Cc3ccccc3C2)C1)c1cnccn1 (configuration not stated) | 0.661
71 | CCN(CC)S(=O)(=O)N(C)Cc1ccc2c(c1)OCCO2 | -7.85
72 | Cc1ccc(C(=O)NCc2cccnc2N(C)C)s1 | -2.12
73 | O=C(CS(=O)(=O)Cc1ccc(F)cc1)NC1CCCCNC1=O (configuration not stated) | -0.252
74 | COCCc1noc(CN2CCOC(Cn3cc(C)cn3)C2)n1 (configuration not stated) | -4.18
75 | COc1ccccc1C(=O)N(C)Cc1nnc2ccccn12 | -2.45
76 | CCc1nc(C2CCCN(C(=O)NC3CC3)C2)no1 (configuration not stated) | -15.3
77 | O=C(NCc1cccc(N2CCCCC2=O)c1)[C@@H](O)c1ccccc1 | -8.31
78 | Cc1cnn(CC2CCCN2C(=O)c2cn(-c3ccccc3)nc2C)c1 (configuration not stated) | -9.39
79 | O=C(N[C@H]1CN[C@H]2CCCO[C@H]21)c1ccno1 | -6.92
80 | C[C@H]1CN(C(=O)c2ccoc2)C[C@@]12CCN(CCN(C)C)C2=O | -1.77
81 | O=C(C[C@@H]1COC[C@H]2CN(C(=O)c3cccnc3)C[C@@H]12)N1CCOCC1 | -105
82 | Cc1cccc(CN2C[C@H]3CC[C@@H](C2)N(Cc2c(C)noc2C)C3=O)n1 | 0.296
